Cytotoxicity data for 39 compounds are collected here from ChEMBL document CHEMBL4513216, “Probing the Open Global Health Chemical Diversity Library for Multistage-Active Starting Points for Next-Generation Antimalarials” (ACS Infect Dis, 2020).

This data set can be described thus: Toxicity liver stage against HepG2, at 10uM. It counts as cell-based. More on the design: test concentration 10 uM, cell line HepG2-A16-CD81EGFP. The following applies: human, HepG2-A16-CD81EGFP cells; read-out: INHIBITION
In outline:
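Uninfected HepG2-A16-CD81EGFP cells, 3 × 10^3 per well, 1536-well, plated on prespotted compound at 10 μM final, parasite-free screening media added to match infected plates; puromycin 10 μM positive, DMSO 0.5% negative; run in parallel with 48 h PbLuc assay at 37 °C, 5% CO2; viability by CellTiter-Glo luminescence, normalized to controls.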
`Cc1nsc(C(=O)N2CCc3ccccc3C2)n1`: the cytotoxicity at 10 µM is 5.86%.
Under `O=C(NCCO)C1(CC2CC(c3ccc(F)cc3)=NO2)CCOCC1` (centres undefined) stands -2.55%; under `COCCC(=O)N1CCCC1c1nc(C)c2c(n1)N(C)C(=O)CC2` (centres undefined), -1.04%.
Under `CCC(O)CN1CCN(C(=O)c2cccc3c2OCC(=O)N3)CC1` (centres undefined) stands -7.55%; under `CC(C)(C)CC(NC(=O)c1nc(=O)[nH][nH]1)c1ccc(F)cc1` (centres undefined), -2.42%.
The value for `COc1ccc(C(=O)NS(=O)(=O)c2ccc(CNC(C)=O)s2)cc1` was 1.81%.
As for `COCCN(C(=O)c1ccoc1C)c1ccc(C#N)cc1`, the cytotoxicity at 10 µM is -4.9%.
The value for `COc1c(Cl)cc(C(=O)NCc2n[nH]c(C)n2)cc1Cl` was 1.42%.
Under `COc1c(C2CCCN2Cc2nccn2C)c(C)nn1C` (centres undefined) stands 3.06%; under `Cc1nc(C)c(S(=O)(=O)NC(=O)c2cccs2)s1`, -0.837%; under `N#Cc1cccnc1N[C@@H]1c2ccccc2C[C@@H]1O`, 2.28%.
Regarding `O=C(CS(=O)(=O)Cc1nnnn1C1CC1)NCCc1ccccc1`, the cytotoxicity at 10 µM came out at 2.92%.
Under `COc1cc(C)nc(N2CCN(C(=O)CCc3ccco3)CC2)n1` stands 7.92%; under `CC(=O)N1CCCN(C(=O)CN(C)c2ccc(Cl)cn2)CC1`, -7.64%; under `CS(=O)(=O)Cc1ccc(C(=O)NCC2Cc3ccccc3O2)cc1` (centres undefined), 6.6%.
Under `COc1ccc(Nc2ncccc2C#N)cc1N1CCCC1=O` stands 6.86%; under `Cn1cc(N2CCCC(Oc3ccc(F)cc3Cl)C2=O)cn1` (centres undefined), -3.3%; under `O=C(O)c1csc(S(=O)(=O)N2CCCc3cccc(OC(F)F)c32)c1`, -13.5%.
Under `O=C(NCCCC(=O)N1CCN(CC2CC2)c2ccccc21)C1CC1` stands -9.59%; under `N#Cc1cc(S(N)(=O)=O)ccc1NC1CCc2cc(Cl)ccc21` (centres undefined), 29.1%.
As to `O=C([C@H]1CCCO1)N1CCc2ncc(CN3CCOCC3)n2CC1`, the cytotoxicity at 10 µM is -72.3%.
With `CN1CCN(Cc2cnc3n2CCN(C(=O)N2CCCC2)C3)CC1`, the cytotoxicity at 10 µM is -72.3%.
Turning to `O=C(CO)N1CCCC2(CCN(c3ccsc3)C2=O)C1` (centres undefined), the cytotoxicity at 10 µM was -66.8%.
As for `O=c1c2ccc(Cl)cc2ncn1CCCN1CCCCC1CO` (centres undefined), the cytotoxicity at 10 µM is -2.4%.
In the case of `Cc1nc[nH]c1CN1CCn2nc(CN3Cc4ccccc4C3)cc2C1`, the cytotoxicity at 10 µM turned out to be 3.79%.
The value for `CN1CC[C@H]2CN(C(=O)c3csc(Cc4ccccc4)n3)C[C@H]21` was -2.45%.
Under `CCN1CC(C(=O)N2CC(Oc3ccccc3Cl)C2)CC1=O` (centres undefined) stands -2.83%; under `Cn1ncc2c(N3CCC(CCO)CC3)nc(C(C)(C)C)nc21`, 14.6%.
`CN1CCN([C@@H]2CCN(Cc3cccc(-n4cccn4)c3)C[C@H]2O)CC1`: the cytotoxicity at 10 µM is 8.42%.
For `CCn1ccnc1C1CCCN(C(=O)c2sc(C)nc2C)C1` (centres undefined), the cytotoxicity at 10 µM was found to be 1.24%.
Under `Cc1cc(C)c2c(N3CCC(O)(Cn4ccnc4)CC3)ncnc2n1` stands -3.28%; under `COCCOC(=O)N1CCC(c2nccn2CC2CC2)CC1`, -2.08%; under `CCOc1ncccc1NC(=O)N1CCCC(CNC(N)=O)C1` (centres undefined), -11.1%.
Under `Clc1cc(CN2CCCC2Cn2cncn2)c2ncccc2c1` (centres undefined) stands 1.28%; under `Clc1ccc2cccnc2c1CN1CCCC(Cn2cncn2)C1` (centres undefined), 8.38%; under `Cc1nn(C)c(C)c1CCn1cncc1-c1ccc2c(c1)CC(C)N2C` (centres undefined), -0.168%.
Under `c1cnc(N2CCCC(NCc3cccc4c3OCCO4)C2)nc1` (centres undefined) stands -8.18%; under `O=C1CC2(CCN(Cc3cccnc3)C2)CN1c1ccc2c(c1)OCO2` (centres undefined), -70.2%; under `Cn1cc(N2CC3(CCN(Cc4cccnc4)CC3)OCC2=O)cn1`, -79.3%.
